The source made the active and inactive calls. The calls are words filed in the database; no cut-off is given here.

Test [1] has as its target T1, Bile acid receptor (Homo sapiens) (UniProt Q96RI1).
T1 sequence (whole entry): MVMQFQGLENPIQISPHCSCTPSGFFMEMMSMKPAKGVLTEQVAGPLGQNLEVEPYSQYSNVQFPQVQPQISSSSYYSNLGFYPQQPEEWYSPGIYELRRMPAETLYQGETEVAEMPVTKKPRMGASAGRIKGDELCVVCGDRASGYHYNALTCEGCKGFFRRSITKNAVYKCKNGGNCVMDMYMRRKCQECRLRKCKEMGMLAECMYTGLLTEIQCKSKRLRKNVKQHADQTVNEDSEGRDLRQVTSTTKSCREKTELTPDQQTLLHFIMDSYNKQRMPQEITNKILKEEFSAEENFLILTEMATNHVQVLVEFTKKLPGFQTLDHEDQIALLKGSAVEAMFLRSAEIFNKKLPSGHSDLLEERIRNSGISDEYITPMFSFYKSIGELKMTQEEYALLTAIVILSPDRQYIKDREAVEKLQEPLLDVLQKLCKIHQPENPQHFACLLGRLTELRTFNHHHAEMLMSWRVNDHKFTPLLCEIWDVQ
The experiment in a line: Partial agonist activity at human FXR expressed in human HepG2 cells assessed as induction of transactivation at 10 uM after 18 hrs by luciferase reporter gene assay. The test is classed as functional, cell-based. The essentials: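 HepG2 cells (5 × 10^5 cells/well) were transiently transfected using Fugene HD with pSG5-FXR, pSG5-RXR, pCMV-β-gal and a p(hsp27)-TK-LUC reporter carrying the hsp27 IR1 FXR response element. At 48 h post-transfection, cells were stimulated 18 h with test agent at 10 μM; 10 μM CDCA served as reference. Luciferase was normalized to β-gal; P < 0.05 vs untreated, n = 4.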

Test [2] concerns the target T1, Bile acid receptor (Homo sapiens). Put plainly: Antagonist activity at human FXR expressed in HepG2 cells assessed as inhibition of CDCA-induced transactivation at 50 uM after 18 hrs by luciferase reporter gene assay. In general terms: In a reporter assay the amount or activity of a reporter protein is the signal.
The target is the same in test [3]. The experiment in a line: Agonist activity at human FXR expressed in human HepG2 cells assessed as induction of OSTalpha mRNA expression at 50 uM by quantitative RT-PCR analysis. The test is classed as functional, cell-based. In a few lines: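 HepG2 cells were primed with 10 μM CDCA alone or with 50 μM test agent. cDNA (50 ng template) was amplified by SYBR Green qPCR with 0.2 μM of each primer over 40 cycles (95/55/72 °C) in triplicate. Expression was normalized to GAPDH and reported as 2^ΔΔCT relative to untreated cells.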

In the case of `C=C1[C@@H](O)CC[C@]2(C)C3=C(CC[C@@H]12)[C@@H]1C(=O)C[C@H]([C@H](C)CC[C@H](CC)C(C)C)[C@@]1(C)CC3`, the outcome in test [1] was inactive. The inhibition result in test [2] is “Active”.
With `C=C1[C@@H](O)CC[C@]2(C)C3=C(CC[C@@H]12)[C@]1(O)[C@@H](O)C[C@H]([C@H](C)CC[C@H](CC)C(C)C)[C@@]1(C)C[C@@H]3O`, the outcome in test [1] and in test [3] was Active. Further, the inhibition result in test [2] is “Active”.
As to `C=C1[C@@H](O)CC[C@@]2(C)[C@H]1CCC1=C3[C@H](O)C[C@H]([C@H](C)CC[C@H](CC)C(C)C)[C@@]3(C)CC[C@@]12O`, in test [1], the outcome was inactive. For the same molecule, the inhibition result in test [2] is “Active”.
With `C=C1[C@@H](O)CC[C@@]2(C)[C@H]1CCC1=C3[C@H](O)C[C@H]([C@H](C)CC[C@H](CC)C(C)C)[C@@]3(C)CC[C@@]12OC`, in test [1], the outcome was inactive. In addition, the inhibition result in test [2] is “inactive”.
For the molecule `C=C1[C@@H](O)CC[C@]2(C)C3=CC[C@@]4(C)C(=CC[C@@H]4[C@H](C)CC[C@@H](C)C(C)C)C3=CC[C@@H]12`, in test [1], the outcome was inactive. Moreover, the inhibition entry in test [2] was “Active”.
Regarding `C=C1[C@@H](O)CC[C@]2(C)C3=CC[C@@]4(C)C(=CC[C@@H]4[C@H](C)CC[C@H](CC)C(C)C)C3=CC[C@@H]12`, in test [1], the outcome was inactive. The inhibition result in test [2] is “Active”.
As to `C=C1[C@@H](O)CC[C@]2(C)C3=C(CC[C@@H]12)[C@]1(O)[C@@H](O)C[C@H]([C@H](C)CC[C@H](CC)C(C)C)[C@@]1(C)C[C@H]3O`, in test [1], the result was inactive. In addition, the inhibition entry in test [2] was “inactive”.
In the case of `C=C1[C@@H](O)CC[C@@]2(C)[C@H]1CCC1=C3[C@H](O)C[C@H]([C@H](C)CC[C@@H](C)C(C)C)[C@@]3(C)CC[C@@]12O`, the outcome in test [1] was inactive. The inhibition result in test [2] was “Active”.
For the molecule `C=C1[C@@H](O)CC[C@@]2(C)[C@H]1C[C@@H](O)C1=C3[C@H](O)C[C@H]([C@H](C)CC[C@H](CC)C(C)C)[C@@]3(C)CC[C@@H]12`, in test [1], the result was inactive. In addition, in test [2], the inhibition result was “Active”.
